Laboratory results reported in ChEMBL document CHEMBL1158959, “Antitumor agents, 119. Kansuiphorins A and B, two novel antileukemic diterpene esters from Euphorbia kansui” (J Nat Prod, 1991).
Values after ≈ are worked out from the molar mass of the structure shown. Active and inactive are the calls of the source. No cut-off for these calls is given here.

Assays:
P388 [1] = assay: In vivo antileukemic activity in mouse P388 cells at 0.1 mg/kg relative to control; assay type: functional
Method in brief: (§1)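 In vivo P-388 lymphocytic leukemia model run by standard National Cancer Institute procedures; activity is reported as T/C (%), treated relative to control.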

MOLT-4 = assay: Cytotoxicity against human MOLT4 cells; assay type: functional, cell-based
HL-60(TB) = assay: Cytotoxicity against human HL-60(TB) cells; assay type: functional, cell-based
K562 = assay: Cytotoxicity against human K562 cells; assay type: functional, cell-based
[2] = Cytotoxicity against human NCI-H322 cells; assay type: functional, cell-based
HOP-62 = assay: Cytotoxicity against human HOP62 cells; assay type: functional, cell-based
SW-620 = assay: Cytotoxicity against human SW620 cells; assay type: functional, cell-based
SK-MEL-5 = assay: Cytotoxicity against human SK-MEL-5 cells; assay type: functional, cell-based
RPMI-7951 = assay: Cytotoxicity against human RPMI7951 cells; assay type: functional, cell-based
Malme-3M = assay: Cytotoxicity against human MALME-3M cells; assay type: functional, cell-based
A498 = assay: Cytotoxicity against human A498 cells; assay type: functional, cell-based
A704 = assay: Cytotoxicity against human A704 cells; assay type: functional, cell-based
SN12K1 = assay: Cytotoxicity against human SN12K1 cells; assay type: functional, cell-based
P388 [3] = assay: Cytotoxicity against adriamycin-resistant mouse P388 cells; assay type: functional, cell-based
NCI-H522 = assay: Cytotoxicity against human NCI-H522 cells; assay type: functional, cell-based
H125 = assay: Cytotoxicity against human H125 cells; assay type: functional, cell-based
NCI-H23 = assay: Cytotoxicity against human H23 cells; assay type: functional, cell-based
EKVX = assay: Cytotoxicity against human EKVX cells; assay type: functional, cell-based
NCI-H82 = assay: Cytotoxicity against human H82 cells; assay type: functional, cell-based
NCI-H524 = assay: Cytotoxicity against human NCI-H524 cells; assay type: functional, cell-based
NCI-H146 = assay: Cytotoxicity against human NCI-H146 cells; assay type: functional, cell-based
DLD-1 = assay: Cytotoxicity against human DLD1 cells; assay type: functional, cell-based
HCC 2998 = assay: Cytotoxicity against human HCC2998 cells; assay type: functional, cell-based
MCF7 = assay: Cytotoxicity against human MCF7 cells; assay type: functional, cell-based
NCI/ADR-RES = assay: Cytotoxicity against human MCF7/ADR cells; assay type: functional, cell-based
U-251 = assay: Cytotoxicity against human U251 cells; assay type: functional, cell-based
SNB-19 = assay: Cytotoxicity against human SNB19 cells; assay type: functional, cell-based
SNB44 = assay: Cytotoxicity against human SNB44 cells; assay type: functional, cell-based
SNB-75 = assay: Cytotoxicity against human SNB75 cells; assay type: functional, cell-based
SK-MEL-2 = assay: Cytotoxicity against human SK-MEL-2 cells; assay type: functional, cell-based
OVCAR-8 = assay: Cytotoxicity against human OVCAR8 cells; assay type: functional, cell-based
OVCAR-5 = assay: Cytotoxicity against human OVCAR5 cells; assay type: functional, cell-based
UO-31 = assay: Cytotoxicity against human UO31 cells; assay type: functional, cell-based
NCI-H69 = assay: Cytotoxicity against human H69 cells; assay type: functional, cell-based
P388 [4] = assay: In vivo antileukemic activity in mouse P388 cells at 0.5 mg/kg relative to control; assay type: functional; method in brief: as §1

CCCCCCCCCCCCCCCC(=O)OCC1=C[C@@H]2C(=O)[C@]3(C=C(C)[C@H](OC(=O)C(C)C(C)C)[C@@]3(O)[C@@H]1O)[C@H](C)C[C@]1(OC(=O)CCCCCCCCCCC)[C@H]2C1(C)C (stereo not given in full) [KANSUIPHORIN A]
T/C (P388 [1]): >=176%
IC50 (MOLT-4): 0.13 µg/mL (≈ 0.147 µM)
IC50 (HL-60(TB)): 0.03 µg/mL (≈ 0.034 µM)
IC50 (K562): 0.03 µg/mL (≈ 0.034 µM)
IC50 [2]: 0.33 µg/mL (≈ 0.374 µM)
IC50 (HOP-62): 0.06 µg/mL (≈ 0.0679 µM)
IC50 (SW-620): 0.08 µg/mL (≈ 0.0906 µM)
IC50 (SK-MEL-5): 0.14 µg/mL (≈ 0.158 µM)
IC50 (RPMI-7951): 0.05 µg/mL (≈ 0.0566 µM)
IC50 (Malme-3M): 0.32 µg/mL (≈ 0.362 µM)
IC50 (A498): 0.02 µg/mL (≈ 0.0226 µM)
IC50 (A704): 0.03 µg/mL (≈ 0.034 µM)
IC50 (SN12K1): 0.07 µg/mL (≈ 0.0792 µM)
Activity (P388 [3]): inactive
Activity (NCI-H522): inactive
Activity (H125): inactive
Activity (NCI-H23): inactive
Activity (EKVX): inactive
Activity (NCI-H82): inactive
Activity (NCI-H524): inactive
Activity (NCI-H146): inactive
Activity (DLD-1): inactive
Activity (HCC 2998): inactive
Activity (MCF7): inactive
Activity (NCI/ADR-RES): inactive
Activity (U-251): inactive
Activity (SNB-19): inactive
Activity (SNB44): inactive
Activity (SNB-75): inactive
Activity (SK-MEL-2): inactive
Activity (OVCAR-8): inactive
Activity (OVCAR-5): inactive
Activity (UO-31): inactive
Activity (NCI-H69): inactive

CCCCCCCCCCCCCCCC(=O)OC[C@@]12O[C@@H]1[C@@H]1C(=O)[C@]3(C=C(C)[C@H](OC(=O)C(C)C(C)C)[C@@]3(O)[C@@H]2O)[C@H](C)C[C@]2(OC(=O)CCCCCCCCCCC)[C@H]1C2(C)C (stereo not given in full) [KANSUIPHORIN B]
T/C (P388 [4]): >=177%
